# Measurements of several laboratories.
# Compare with care: the assays were run in different laboratories.
# Target: Serine/threonine-protein kinase MARK2 (MARK2, Homo sapiens, UniProt Q7KZI7)
Compound,observed,action,method,concentration,endpoint,value
CCCCC(=O)Nc1ccc(-c2ccc3ncn(CCC)c(=O)c3c2)cn1,binding,,competition with immobilised ligand,0.5 µM,remaining binding,92%
C=CC(=O)N1CCC([C@@H]2CCNc3c(C(N)=O)c(-c4ccc(Oc5ccccc5)cc4)nn32)CC1,enzyme activity,inhibitor,,1 µM,inhibition,0%
Cc1cc(O)c(-c2ccc([C@@H](C)CN(C)C)cc2)c2c1[nH]c(=O)c1sccc12,enzyme activity,inhibitor,,0.1 µM,inhibition,4.31%
C=CC(=O)N1CCC[C@@H](n2nc(-c3ccc(Oc4ccccc4)cc3)c3c(N)ncnc32)C1,enzyme activity,inhibitor,,1 µM,inhibition,10%
Cc1ccc(NC(=O)c2ccnc(C(F)(F)F)c2)cc1-c1cc(OCCO)nc(N2CCOCC2)c1,binding,,,1 µM,remaining binding,99%
COc1ccc2oc(-c3ccc4nc(N)oc4c3)c/c(=N\c3ccccc3NC(=O)CCN)c2c1,binding,,,1 µM,remaining binding,97%
C1=C/COCc2cc(ccc2OCCN2CCCC2)Nc2nccc(n2)-c2cccc(c2)COC/1,binding,,,0.1 µM,remaining binding,66%
COc1ccc2[nH]c3c4[nH]c5ccc(OC)cc5c4c4c(c3c2c1)C(=O)NC4=O,binding,,,1 µM,remaining binding,71%
